Experimental data as given in ChEMBL document CHEMBL1909620, “The development of N-α-(2-carboxyl)benzoyl-N(5)-(2-fluoro-1-iminoethyl)-l-ornithine amide (o-F-amidine) and N-α-(2-carboxyl)benzoyl-N(5)-(2-chloro-1-iminoethyl)-l-ornithine amide (o-Cl-amidine) as second generation protein arginine deiminase (PAD) inhibitors” (J Med Chem, 2011).
Activity calls are given as the source filed them. The calls are words filed in the database; no cut-off is given here.

Key:
[1] = target: Protein-arginine deiminase type-4 (Homo sapiens, UniProt Q9UM07); experiment: Irreversible inhibition of PAD4 assessed as hydrolysis of benzoyl-L-arginine ethyl ester preincubated for 15 mins measured after 15 mins by fluorometric analysis
Chain of Protein-arginine deiminase type-4 (Q9UM07 whole entry): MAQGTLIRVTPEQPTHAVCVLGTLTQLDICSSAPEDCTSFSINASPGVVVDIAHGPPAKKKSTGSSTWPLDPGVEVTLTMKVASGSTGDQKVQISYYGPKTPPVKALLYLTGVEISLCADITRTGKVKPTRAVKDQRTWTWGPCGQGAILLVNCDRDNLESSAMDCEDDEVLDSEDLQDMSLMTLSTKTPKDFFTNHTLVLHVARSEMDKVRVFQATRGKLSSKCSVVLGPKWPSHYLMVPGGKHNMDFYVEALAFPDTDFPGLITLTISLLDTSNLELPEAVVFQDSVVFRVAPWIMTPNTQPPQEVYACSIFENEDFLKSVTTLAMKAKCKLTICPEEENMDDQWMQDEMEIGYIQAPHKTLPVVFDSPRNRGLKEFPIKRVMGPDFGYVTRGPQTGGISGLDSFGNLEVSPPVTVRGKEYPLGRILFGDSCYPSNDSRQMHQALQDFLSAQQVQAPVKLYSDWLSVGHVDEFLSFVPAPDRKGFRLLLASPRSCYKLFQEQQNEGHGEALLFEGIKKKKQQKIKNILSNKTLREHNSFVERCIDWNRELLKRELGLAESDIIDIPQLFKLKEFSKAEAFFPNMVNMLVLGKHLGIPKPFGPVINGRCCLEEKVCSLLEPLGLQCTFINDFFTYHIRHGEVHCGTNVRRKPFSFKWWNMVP

HL-60 [2] = experiment: Potentiation of doxorubicin-induced cytotoxicity against human HL60 cells assessed as reduction in cell viability at 0.1 to 1 uM after 24 hrs by MTT assay relative to control; assay type: functional
How it was run: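 HL60 cells (RPMI 1640, 10% FBS, 37 °C, 5% CO2) were exposed for 24 h to doxorubicin alone or together with inhibitor at fixed levels. Viability was read by MTT assay as percent of control absorbance, run in triplicate. Doxorubicin EC50 came from dose-response fits. Interaction was scored by the additive model: observed/expected ratio <0.8 synergistic, 0.8–1.2 additive.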

HL-60 [3] = experiment: Cytotoxicity against human HL60 cells assessed as reduction in cell viability after 24 hrs by MTT assay relative to control; assay type: functional, cell-based; settings: HL-60, 24 h
How it was run: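 HL60 cells grown in RPMI 1640 with 10% FBS and 1% penicillin-streptomycin at 37 °C, 5% CO2, used at 1 × 10^6 cells/mL. Compounds were added at 100 nM to 100 μM final and incubated 24 h. Viability was read by MTT-type assay as percent of control absorbance, with 1% Triton X-100 as the 100% kill control. Triplicates; EC50 from dose-response fit where possible.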

HL-60 [4] = experiment: Induction of human HL60 cell differentiation assessed as increase in PAD4 expression level at 1 uM after 12 hrs by Western blotting; assay type: functional, cell-based
HL-60 [5] = experiment: Induction of human HL60 cell differentiation assessed as increase in PAD4 expression level at 10 uM after 6 hrs by Western blotting; assay type: functional, cell-based
HL-60 [6] = experiment: Induction of human HL60 cell differentiation assessed as increase in PAD4 expression level after 24 hrs by Western blotting; assay type: functional, cell-based
HL-60 [7] = experiment: Induction of human HL60 cell differentiation assessed as increase in PAD4 expression level at 1 uM after 24 hrs by Western blotting; assay type: functional, cell-based
HL-60 [8] = experiment: Induction of human HL60 cell differentiation assessed as increase in PAD4 expression level at 1 to 10 uM by Western blotting; assay type: functional, cell-based; settings: TDE = time-dependent effect
TK6 [9] = experiment: Induction of apoptosis in human TK6 cells assessed as viable cells at 50 ug/ml after 4 hrs by annexin V/propidium iodide staining method relative to control; assay type: functional; settings: TK6, 4 h, read-out: Activity
How it was run: (§1)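 TK6 human lymphoblastoid cells kept in exponential suspension culture in RPMI 1640 with 10% heat-inactivated calf serum, penicillin/streptomycin and 2 mmol/L L-glutamine at 37 °C, 5% CO2. Serum was cut to 1% 12 h before dosing at 50 μg/ml for the stated times. Cells were stained with Annexin V/propidium iodide and analysed as quadrant scatterplots.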

TK6 [10] = experiment: Induction of apoptosis in human TK6 cells assessed as necrotic cells at 50 ug/ml after 4 hrs by annexin V/propidium iodide staining method relative to control; assay type: functional; how it was run: as §1
TK6 [11] = experiment: Induction of apoptosis in human TK6 cells assessed as necrotic cells at 50 ug/ml after 8 hrs by annexin V/propidium iodide staining method relative to control relative to control; assay type: functional; how it was run: as §1
TK6 [12] = experiment: Induction of apoptosis in human TK6 cells assessed as early apoptotic cells at 50 ug/ml after 8 hrs by annexin V/propidium iodide staining method relative to control; assay type: functional; how it was run: as §1
TK6 [13] = experiment: Induction of apoptosis in human TK6 cells assessed as viable cells at 50 ug/ml after 2 hrs by annexin V/propidium iodide staining method relative to control; assay type: functional; settings: TK6, 2 h, read-out: Activity; how it was run: as §1
TK6 [14] = experiment: Induction of apoptosis in human TK6 cells assessed as necrotic cells at 50 ug/ml after 2 hrs by annexin V/propidium iodide staining method relative to control; assay type: functional; how it was run: as §1
[15] = target: Protein-arginine deiminase type-2 (Homo sapiens, UniProt Q9Y2J8); experiment: Irreversible inhibition of PAD2 assessed as hydrolysis of benzoyl-L-arginine ethyl ester preincubated for 15 mins measured after 15 mins by fluorometric analysis
Chain of Protein-arginine deiminase type-2 (Q9Y2J8 whole entry): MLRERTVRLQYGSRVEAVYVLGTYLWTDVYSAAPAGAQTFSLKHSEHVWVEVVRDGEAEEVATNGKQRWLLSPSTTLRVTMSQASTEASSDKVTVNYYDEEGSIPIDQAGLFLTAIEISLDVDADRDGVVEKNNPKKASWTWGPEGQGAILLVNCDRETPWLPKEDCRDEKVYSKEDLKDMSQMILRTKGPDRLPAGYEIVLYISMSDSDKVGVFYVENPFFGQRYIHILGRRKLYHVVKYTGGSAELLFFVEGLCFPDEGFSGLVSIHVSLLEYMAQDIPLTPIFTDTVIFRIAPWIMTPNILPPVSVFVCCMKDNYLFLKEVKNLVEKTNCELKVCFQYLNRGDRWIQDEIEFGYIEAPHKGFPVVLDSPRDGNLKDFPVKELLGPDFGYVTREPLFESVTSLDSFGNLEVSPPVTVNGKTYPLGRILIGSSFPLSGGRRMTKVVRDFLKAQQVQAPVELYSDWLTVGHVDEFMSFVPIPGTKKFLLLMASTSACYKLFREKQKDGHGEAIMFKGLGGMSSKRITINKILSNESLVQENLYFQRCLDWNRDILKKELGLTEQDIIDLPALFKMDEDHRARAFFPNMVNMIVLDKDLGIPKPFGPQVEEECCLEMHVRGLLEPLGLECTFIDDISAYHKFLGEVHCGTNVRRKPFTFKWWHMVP

TK6 [16] = experiment: Induction of apoptosis in human TK6 cells assessed as late apoptotic cells at 50 ug/ml after 2 hrs by annexin V/propidium iodide staining method relative to control; assay type: functional; how it was run: as §1
TK6 [17] = experiment: Induction of apoptosis in human TK6 cells assessed as viable cells at 50 ug/ml after 8 hrs by annexin V/propidium iodide staining method relative to control; assay type: functional; settings: TK6, 8 h, read-out: Activity; how it was run: as §1
TK6 [18] = experiment: Induction of apoptosis in human TK6 cells assessed as early apoptotic cells at 50 ug/ml after 2 hrs by annexin V/propidium iodide staining method relative to control; assay type: functional; how it was run: as §1
TK6 [19] = experiment: Induction of apoptosis in human TK6 cells assessed as late apoptotic cells at 50 ug/ml after 8 hrs by annexin V/propidium iodide staining method relative to control; assay type: functional; how it was run: as §1
TK6 [20] = experiment: Induction of apoptosis in human TK6 cells assessed as late apoptotic cells at 50 ug/ml after 4 hrs by annexin V/propidium iodide staining method relative to control; assay type: functional; how it was run: as §1
TK6 [21] = experiment: Induction of apoptosis in human TK6 cells assessed as induction of PARP cleavage at 50 ug/ml measured up to 8 hrs by Western blotting; assay type: functional, cell-based
How it was run: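 TK6 cells were moved to 1% heat-inactivated calf serum RPMI 1640 12 h beforehand, then exposed to 50 μg/ml for time courses. PARP cleavage was detected by western blot with anti-PARP antibody, using GAPDH as loading control.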

TK6 [22] = experiment: Induction of apoptosis in human TK6 cells assessed as early apoptotic cells at 50 ug/ml after 4 hrs by annexin V/propidium iodide staining method relative to control; assay type: functional
[23] = target: T1, Protein-arginine deiminase type-1 (Homo sapiens, UniProt Q9ULC6); experiment: Irreversible inhibition of PAD1 assessed as hydrolysis of benzoyl-L-arginine ethyl ester preincubated for 15 mins measured after 15 mins by fluorometric analysis
T1 sequence (Q9ULC6 whole entry): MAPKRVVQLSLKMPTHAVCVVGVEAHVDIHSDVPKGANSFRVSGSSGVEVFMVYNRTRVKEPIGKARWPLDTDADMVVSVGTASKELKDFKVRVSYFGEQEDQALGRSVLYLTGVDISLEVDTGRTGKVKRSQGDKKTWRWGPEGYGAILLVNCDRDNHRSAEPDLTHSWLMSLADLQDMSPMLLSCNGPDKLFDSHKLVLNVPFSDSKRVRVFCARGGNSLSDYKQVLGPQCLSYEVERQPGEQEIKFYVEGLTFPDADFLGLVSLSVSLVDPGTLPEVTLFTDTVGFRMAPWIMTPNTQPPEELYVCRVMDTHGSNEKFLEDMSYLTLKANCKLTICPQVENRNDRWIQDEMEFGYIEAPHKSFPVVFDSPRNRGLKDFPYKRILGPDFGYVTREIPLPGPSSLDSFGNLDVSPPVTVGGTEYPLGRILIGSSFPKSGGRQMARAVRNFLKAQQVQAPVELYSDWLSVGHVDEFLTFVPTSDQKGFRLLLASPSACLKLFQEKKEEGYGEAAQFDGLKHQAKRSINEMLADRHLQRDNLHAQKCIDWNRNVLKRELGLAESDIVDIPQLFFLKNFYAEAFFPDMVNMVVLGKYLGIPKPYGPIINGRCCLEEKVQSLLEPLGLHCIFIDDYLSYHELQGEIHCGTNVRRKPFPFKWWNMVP

[24] = target: T2, Protein-arginine deiminase type-3 (Homo sapiens, UniProt Q9ULW8); experiment: Irreversible inhibition of PAD3 assessed as hydrolysis of benzoyl-L-arginine ethyl ester preincubated for 15 mins measured after 15 mins by fluorometric analysis
T2 sequence (Q9ULW8 whole entry): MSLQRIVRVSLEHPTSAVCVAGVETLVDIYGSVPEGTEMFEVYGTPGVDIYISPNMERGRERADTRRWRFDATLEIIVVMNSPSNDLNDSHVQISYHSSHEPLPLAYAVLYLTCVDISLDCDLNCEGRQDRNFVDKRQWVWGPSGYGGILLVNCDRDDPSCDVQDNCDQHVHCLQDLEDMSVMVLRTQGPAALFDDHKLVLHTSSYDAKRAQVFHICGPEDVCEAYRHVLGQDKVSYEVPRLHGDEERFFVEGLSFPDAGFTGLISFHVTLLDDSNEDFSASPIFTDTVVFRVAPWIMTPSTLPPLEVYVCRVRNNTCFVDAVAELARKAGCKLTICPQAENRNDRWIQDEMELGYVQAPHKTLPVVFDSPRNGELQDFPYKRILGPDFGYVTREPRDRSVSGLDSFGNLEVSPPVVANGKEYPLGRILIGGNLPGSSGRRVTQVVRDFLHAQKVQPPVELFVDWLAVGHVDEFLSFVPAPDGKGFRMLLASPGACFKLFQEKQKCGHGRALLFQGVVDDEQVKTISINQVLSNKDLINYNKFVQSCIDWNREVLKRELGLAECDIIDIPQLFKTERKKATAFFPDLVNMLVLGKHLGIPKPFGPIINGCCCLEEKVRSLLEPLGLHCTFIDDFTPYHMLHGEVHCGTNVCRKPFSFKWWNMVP

## N=C(CF)Nc1cccc(C[C@H](NC(=O)c2ccccc2)C(N)=O)c1
[1]
  IC50: 310 µM

## N=C(CF)Nc1ccccc1
[1]
  IC50: > 500 µM

## COc1cccc2c1C(=O)c1c(O)c3c(c(O)c1C2=O)C[C@@](O)(C(=O)CO)C[C@@H]3O[C@H]1C[C@H](N)[C@H](O)[C@H](C)O1 [DOXORUBICIN]
HL-60 [2]
  fold change (FC): 6
HL-60 [3]
  EC50: 2.5 µM

## N=C(CCl)NCCC[C@H](NC(=O)c1ccccc1C(=O)O)C(N)=O
HL-60 [4]
  Activity: Active
HL-60 [5]
  Activity: Active
HL-60 [6]
  Activity: Dose-dependent effect
HL-60 [7]
  Activity: Active
HL-60 [8]
  Activity: tde

## N=C(CF)NCCC[C@H](NS(=O)(=O)c1ccccc1)C(N)=O
[1]
  IC50: 500 µM

## N=C(CF)Nc1cccc([C@H](NC(=O)c2ccccc2)C(N)=O)c1
[1]
  IC50: 2100 µM

## N=C(CF)Nc1ccc(C[C@H](NC(=O)c2ccccc2)C(N)=O)cc1
[1]
  IC50: 310 µM

## N=C(CF)NCCC[C@H](NC(=O)c1ccccc1C(=O)O)C(N)=O.O=C(O)C(F)(F)F
TK6 [9]
  viability at 50 µg/mL: 74.9%
HL-60 [4]
  Activity: Active
TK6 [10]
  Activity: 0.3%
TK6 [11]
  Activity: 0.3%
TK6 [12]
  Activity: 27.7%
TK6 [13]
  viability at 50 µg/mL: 88%
TK6 [14]
  Activity: 0.3%
HL-60 [5]
  Activity: Active
HL-60 [6]
  Activity: Dose-dependent effect
[15]
  IC50: ≥ 50 µM
TK6 [16]
  Activity: 3.3%
HL-60 [7]
  Activity: Active
TK6 [17]
  viability at 50 µg/mL: 60.1%
TK6 [18]
  Activity: 8.3%
TK6 [19]
  Activity: 11.9%
HL-60 [8]
  Activity: tde
TK6 [20]
  Activity: 4.8%
TK6 [21]
  Activity: Active

## N=C(CCl)NCCC[C@H](NC(=O)c1ccccc1)C(N)=O.O=C(O)C(F)(F)F
TK6 [9]
  viability at 50 µg/mL: 78.8%
TK6 [10]
  Activity: 0.4%
TK6 [11]
  Activity: 0.8%
TK6 [12]
  Activity: 20.4%
TK6 [13]
  viability at 50 µg/mL: 85.6%
TK6 [14]
  Activity: 0.1%
TK6 [16]
  Activity: 6.8%
TK6 [17]
  viability at 50 µg/mL: 46.2%
TK6 [18]
  Activity: 7.5%
TK6 [19]
  Activity: 32.6%
TK6 [22]
  Activity: 11.9%
TK6 [20]
  Activity: 8.9%
TK6 [21]
  Activity: Active

## N=C(CF)NCCC[C@H](NC(=O)c1ccccc1)C(N)=O
[23]
  IC50: 29 µM
  Ki: 110 µM
[24]
  IC50: 367 µM
  Ki: 293 µM

## N=C(CF)NCCCCNC(=O)c1ccccc1
[1]
  IC50: > 1000 µM

## N=C(CF)NCCC[C@H](NC(=O)c1c[nH]cn1)C(N)=O
[1]
  IC50: 230 µM

## N=C(CF)NCc1ccccc1
[1]
  IC50: > 1000 µM

## CCCNC(=N)CF
[1]
  IC50: > 1000 µM

## N=C(CF)NCc1ccc(C[C@H](NC(=O)c2ccccc2)C(N)=O)cc1
[1]
  IC50: > 1000 µM

## N=C(N)CF
[1]
  IC50: > 10000 µM

## N=C(CF)NCCCCNS(=O)(=O)c1ccccc1
[1]
  IC50: > 1000 µM
